According to ChEMBL document CHEMBL4373711, “Development of 3,5-Dinitrophenyl-Containing 1,2,4-Triazoles and Their Trifluoromethyl Analogues as Highly Efficient Antitubercular Agents Inhibiting Decaprenylphosphoryl-β-d-ribofuranose 2'-Oxidase” (J Med Chem, 2019):
In brackets after ≈: the same amount, converted by molar mass. Activity calls are given as the source filed them. The rule behind the calls is not given here.

What was measured:
Candida tropicalis = assay: Antifungal activity against Candida tropicalis ATCC 750 CCM 8264 at highest concentration measured after 24 to 48 hrs by alamar blue dye based broth microdilution assay; assay type: functional, organism-based
Lichtheimia corymbifera = assay: Antifungal activity against Lichtheimia corymbifera CCM 8077 at highest concentration measured after 24 to 48 hrs by alamar blue dye based broth microdilution assay; assay type: functional, organism-based
Mycobacterium kansasii [1] = assay: Antimycobacterial activity against Mycobacterium kansasii 6509/96 after 14 days; assay type: functional; conditions: 6509/96, 336 h
Outline: (§1)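 Microdilution in Šula's semisynthetic medium; compounds in DMSO at 32–0.03 µM. Inoculum from 1.0 McFarland suspension diluted 10-4. […] Isoniazid and rifampicin as reference drugs.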

Aspergillus fumigatus = assay: Antifungal activity against Aspergillus fumigatus ATCC 204305 at highest concentration measured after 24 to 48 hrs by alamar blue dye based broth microdilution assay; assay type: functional, organism-based
Candida parapsilosis = assay: Antifungal activity against Candida parapsilosis ATCC 22019 CCM 8260 at highest concentration measured after 24 to 48 hrs by alamar blue dye based broth microdilution assay; assay type: functional, organism-based
Aspergillus flavus = assay: Antifungal activity against Aspergillus flavus CCM 8363 at highest concentration measured after 24 to 48 hrs by alamar blue dye based broth microdilution assay; assay type: functional, organism-based
Pseudomonas aeruginosa = assay: Antibacterial activity against Pseudomonas aeruginosa ATCC 27853 CCM 3955 at highest concentration measured after 24 to 48 hrs by alamar blue dye based broth microdilution assay; assay type: functional, organism-based
Mycobacterium kansasii [2] = assay: Antimycobacterial activity against Mycobacterium kansasii CNCTC My 235/80 after 14 days; assay type: functional; conditions: CNCTC My 235/80, 336 h; outline: as §1
Mycobacterium kansasii [3] = assay: Antimycobacterial activity against Mycobacterium kansasii CNCTC My 235/80 after 7 days; assay type: functional; conditions: CNCTC My 235/80, 168 h; outline: as §1
[4] = tested on: Staphylococcus epidermidis; assay: Antibacterial activity against Staphylococcus epidermidis at highest concentration measured after 24 to 48 hrs by alamar blue dye based broth microdilution assay; assay type: functional, organism-based
Enterococcus faecalis = assay: Antibacterial activity against Enterococcus faecalis ATCC 29212 CCM 4224 at highest concentration measured after 24 to 48 hrs by alamar blue dye based broth microdilution assay; assay type: functional, organism-based
Mycobacterium avium [5] = assay: Antimycobacterial activity against Mycobacterium avium CNCTC My 330/88 after 21 days; assay type: functional; conditions: CNCTC My 330/88, 504 h
Outline: (§2)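 M. avium was tested by microdilution in Šula's semisynthetic medium, with compounds dissolved in DMSO and serially diluted from 1000 down to 1. Inoculum was a 1.0 McFarland suspension diluted 10-5. Plates were incubated at 37 °C and read at 14 and 21 days. […] Isoniazid and rifampicin served as standards.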

Mycobacterium kansasii [6] = assay: Antimycobacterial activity against Mycobacterium kansasii 6509/96 after 21 days; assay type: functional; conditions: 6509/96, 504 h; outline: as §1
Mycobacterium avium [7] = assay: Antimycobacterial activity against Mycobacterium avium CNCTC My 330/88 after 14 days; assay type: functional; conditions: CNCTC My 330/88, 336 h; outline: as §2
[8] = tested on: Mycobacterium tuberculosis; assay: Antimycobacterial activity against Mycobacterium tuberculosis H37Rv CNCTC My 331/88 after 21 days; assay type: functional; conditions: H37Rv CNCTC My 331/88, 504 h
Outline: (§3)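 M. tuberculosis strains (H37Rv and clinical MDR/XDR isolates) tested by microdilution in Šula's semisynthetic medium. Compounds were dissolved in DMSO and tested at 32 to 0.03 µM in twofold steps. Inoculum was a 1.0 McFarland suspension diluted 10-3. Plates were incubated at 37 °C and read at 14 and 21 days.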

Pichia kudriavzevii = assay: Antifungal activity against Candida krusei ATCC 6258 CCM8271 at highest concentration measured after 24 to 48 hrs by alamar blue dye based broth microdilution assay; assay type: functional, organism-based
Candida albicans = assay: Antifungal activity against Candida albicans ATCC 24433 CCM 8320 at highest concentration measured after 24 to 48 hrs by alamar blue dye based broth microdilution assay; assay type: functional, organism-based
[9] = tested on: Trichophyton interdigitale; assay: Antifungal activity against Trichophyton interdigitale ATCC 9533 CCM 8377 at highest concentration measured after 72 to 120 hrs by alamar blue dye based broth microdilution assay; assay type: functional
Escherichia coli = assay: Antibacterial activity against Escherichia coli ATCC 25922 CCM 3954 at highest concentration measured after 24 to 48 hrs by alamar blue dye based broth microdilution assay; assay type: functional, organism-based
Staphylococcus aureus [10] = assay: Antibacterial activity against Staphylococcus aureus subsp. aureus ATCC 29213 CCM 4223 at highest concentration measured after 24 to 48 hrs by alamar blue dye based broth microdilution assay; assay type: functional, organism-based
Mycobacterium kansasii [11] = assay: Antimycobacterial activity against Mycobacterium kansasii CNCTC My 235/80 after 21 days; assay type: functional; conditions: CNCTC My 235/80, 504 h; outline: as §1
Serratia marcescens = assay: Antibacterial activity against Serratia marcescens at highest concentration measured after 24 to 48 hrs by alamar blue dye based broth microdilution assay; assay type: functional, organism-based
Staphylococcus aureus [12] = assay: Antibacterial activity against methicillin-resistant Staphylococcus aureus subsp. aureus ATCC 43300 CCM 4750 at highest concentration measured after 24 to 48 hrs by alamar blue dye based broth microdilution assay; assay type: functional, organism-based
Mycobacterium kansasii [13] = assay: Antimycobacterial activity against Mycobacterium kansasii 6509/96 after 7 days; assay type: functional; conditions: 6509/96, 168 h; outline: as §1
Klebsiella pneumoniae = assay: Antibacterial activity against Klebsiella pneumoniae at highest concentration measured after 24 to 48 hrs by alamar blue dye based broth microdilution assay; assay type: functional, organism-based
[14] = tested on: Mycobacterium tuberculosis; assay: Antimycobacterial activity against Mycobacterium tuberculosis H37Rv CNCTC My 331/88 after 14 days; assay type: functional; conditions: H37Rv CNCTC My 331/88, 336 h; outline: as §3

SMILES	Activity (Candida tropicalis)	Activity (Lichtheimia corymbifera)	MIC99 (Mycobacterium kansasii [1])	Activity (Aspergillus fumigatus)	Activity (Candida parapsilosis)	Activity (Aspergillus flavus)	Activity (Pseudomonas aeruginosa)	MIC99 (Mycobacterium kansasii [2])	MIC99 (Mycobacterium kansasii [3])	Activity [4]	Activity (Enterococcus faecalis)	MIC99 (Mycobacterium avium [5])	MIC99 (Mycobacterium kansasii [6])	MIC99 (Mycobacterium avium [7])	MIC99 [8]	Activity (Pichia kudriavzevii)	Activity (Candida albicans)	Activity [9]	Activity (Escherichia coli)	Activity (Staphylococcus aureus [10])	also measured
O=[N+]([O-])c1cc(CSc2nnc(-c3ccccc3)n2Cc2ccc(Cl)cc2Cl)cc([N+](=O)[O-])c1	inactive	inactive	> 32 µM	inactive	inactive	inactive	inactive	> 32 µM	> 32 µM	inactive	inactive	250 µM (≈ 129 µg/mL)	> 32 µM	250 µM (≈ 129 µg/mL)	> 32 µM	inactive	inactive	inactive	inactive	inactive	MIC99 (Mycobacterium kansasii [11]): > 32 µM; Activity (Serratia marcescens): inactive; Activity (Staphylococcus aureus [12]): inactive; MIC99 (Mycobacterium kansasii [13]): > 32 µM; Activity (Klebsiella pneumoniae): inactive; MIC99 [14]: > 32 µM
CCCCCCc1nnc(SCc2cc([N+](=O)[O-])cc([N+](=O)[O-])c2)n1Cc1ccccc1	inactive	inactive	4 µM (≈ 1.82 µg/mL)	inactive	inactive	inactive	inactive	2 µM (≈ 0.911 µg/mL)	1 µM (≈ 0.456 µg/mL)	inactive	inactive	250 µM (≈ 114 µg/mL)	4 µM (≈ 1.82 µg/mL)	250 µM (≈ 114 µg/mL)	2 µM (≈ 0.911 µg/mL)	inactive	inactive	inactive	inactive	inactive	MIC99 (Mycobacterium kansasii [11]): 2 µM (≈ 0.911 µg/mL); Activity (Serratia marcescens): inactive; Activity (Staphylococcus aureus [12]): inactive; MIC99 (Mycobacterium kansasii [13]): 2 µM (≈ 0.911 µg/mL); Activity (Klebsiella pneumoniae): inactive; MIC99 [14]: 2 µM (≈ 0.911 µg/mL)
CCCCCCCCCCCc1nnc(SCc2cc([N+](=O)[O-])cc([N+](=O)[O-])c2)n1Cc1ccccc1	inactive	inactive	4 µM (≈ 2.1 µg/mL)	inactive	inactive	inactive	inactive	4 µM (≈ 2.1 µg/mL)	2 µM (≈ 1.05 µg/mL)	inactive	inactive	250 µM (≈ 131 µg/mL)	8 µM (≈ 4.21 µg/mL)	250 µM (≈ 131 µg/mL)	4 µM (≈ 2.1 µg/mL)	inactive	inactive	inactive	inactive	inactive	MIC99 (Mycobacterium kansasii [11]): 4 µM (≈ 2.1 µg/mL); Activity (Serratia marcescens): inactive; Activity (Staphylococcus aureus [12]): inactive; MIC99 (Mycobacterium kansasii [13]): 2 µM (≈ 1.05 µg/mL); Activity (Klebsiella pneumoniae): inactive; MIC99 [14]: 4 µM (≈ 2.1 µg/mL)
CCCCCCCCCCCCn1c(SCc2ccccc2)nnc1-c1cc([N+](=O)[O-])cc([N+](=O)[O-])c1	inactive	inactive	4 µM (≈ 2.1 µg/mL)	inactive	inactive	inactive	inactive	4 µM (≈ 2.1 µg/mL)	2 µM (≈ 1.05 µg/mL)	inactive	inactive	250 µM (≈ 131 µg/mL)	4 µM (≈ 2.1 µg/mL)	250 µM (≈ 131 µg/mL)	4 µM (≈ 2.1 µg/mL)	inactive	inactive	inactive	inactive	inactive	MIC99 (Mycobacterium kansasii [11]): 4 µM (≈ 2.1 µg/mL); Activity (Serratia marcescens): inactive; Activity (Staphylococcus aureus [12]): inactive; MIC99 (Mycobacterium kansasii [13]): 2 µM (≈ 1.05 µg/mL); Activity (Klebsiella pneumoniae): inactive; MIC99 [14]: 2 µM (≈ 1.05 µg/mL)
